NR1D1 modulator = modulators of human Rev-erb alpha DNA binding | P20393 | Rev-erbα–FITC-DNA binding, fluorescence polarization, 90 min | activity, % at 10 µM | actives 0.79% (n = 370,000);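 active = activity above about 14%, limit read from the data; passing the limit was not always enough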
NR2E3 ag-1 = agonists of human nuclear receptor NR2E3; inhibition of corepressor binding, % at 4.78 µM; actives 0.12% (n = 320,000); GST-NR2E3/biotin-RetCOR TR-FRET, 1536-well;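 active = percent inhibition above the cutoff of mean plus 3 SD of all tested compounds, set per screening campaign, cut at about 20% in these data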
Target sequence (Q9Y5X4 whole entry, looked up): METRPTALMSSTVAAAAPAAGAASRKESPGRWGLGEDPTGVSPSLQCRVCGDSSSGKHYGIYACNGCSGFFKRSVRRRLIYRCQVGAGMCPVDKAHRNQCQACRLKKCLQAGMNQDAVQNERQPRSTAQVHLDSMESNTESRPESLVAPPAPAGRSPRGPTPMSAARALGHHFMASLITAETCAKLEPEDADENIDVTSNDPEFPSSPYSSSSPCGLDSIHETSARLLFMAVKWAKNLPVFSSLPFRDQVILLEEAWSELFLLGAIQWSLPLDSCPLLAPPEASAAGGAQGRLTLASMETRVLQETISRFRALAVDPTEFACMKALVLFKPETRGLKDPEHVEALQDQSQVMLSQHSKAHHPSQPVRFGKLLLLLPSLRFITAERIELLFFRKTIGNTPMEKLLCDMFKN
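Test system: GST-NR2E3 and biotin-RetCOR proteins | Quantity: 1.35 nM GST-tagged NR2E3 final | Medium: Tris pH 7.5 | Also added: 7 nM biotin-RetCOR | Dosing: Compound at 4.8 µM, single dose | Timing: 5 h at 4 °C | Detection: Time-resolved FRET | Read-out basis: Percent inhibition | Benchmarks: Biotin wells as high control, 0.6% DMSO wells as low control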
NR2E3 ag-2 = human photoreceptor-specific nuclear receptor agonism | Q9Y5X4 | CHO-S Gal4-NCOR/VP16-NR2E3 two-hybrid, luciferase | inhibition of corepressor binding, % at 3.98 µM | actives 0.35% (n = 360,000);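 active = inhibition above the mean of all tested compounds plus 3 SD, cut at about 70% in these data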;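 also: higher means lower luciferase signal from less NR2E3 corepressor binding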
PG9 binder = small molecules binding HIV-1 gp120 antibody PG9; TR-FRET gp120-PG9 antibody binding; inhibition, % at 6.7 µM; actives 0.43% (n = 360,000); AID 624416; in the data active = inhibition above about 8.5%
NR2E3 ag conf = NR2E3 agonism confirmed in two-hybrid assay; shares compounds with NR2E3 ag-2; CHO-S mammalian two-hybrid NR2E3-NCOR, luciferase luminescence; inhibition, % at 3.98 µM; actives 51% (n = 2,300); AID 624378;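 active = average inhibition above a cutoff equal to the mean inhibition of all tested compounds plus one SD, cut at about 70% in these data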
GAL4-VP16 luc = reduces GAL4-VP16 reporter signal in NR2E3 counterscreen; shares compounds with NR2E3 ag-2; CHO-S GAL4-VP16 luciferase reporter, luminescence; inhibition, % at 3.98 µM; actives 29% (n = 2,300);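 active = mean inhibition above a cutoff equal to the average over all tested compounds plus one standard deviation, cut at about 70% in these data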;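 also: luciferase from a UAS reporter driven by GAL4-VP16 transactivation; higher means less reporter light so more repression of VP16 activity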
Numbers stand for hits; . = inactive; / = not tested or not shown. The list is not random: actives were taken first. Their share in the collection is about 1.5%.

SMILES	NR1D1 modulator	NR2E3 ag-1	NR2E3 ag-2	PG9 binder	NR2E3 ag conf	GAL4-VP16 luc
COCCCNC(=O)C[C@H]1C[C@@]2(C(=O)OC)C(=C[C@H](C(C)C)O[C@@H]2C2CC2)N(CCc2ccc(OC)c(OC)c2)C1=O	.	/	/	/	/	/
O=C(Nc1ccc(N2CCN(C(=O)c3ccccc3)CC2)cc1)c1ccc2c(c1)OCO2	.	.	.	.	85	.
CC(=O)c1c(C)oc2ccc(N(C(C)=O)S(=O)(=O)c3ccc(Br)cc3)cc12	.	.	89.9	.	90.4	72.6
COc1ccc(NS(=O)(=O)c2ccc3oc(SCc4ccc(F)cc4)nc3c2)cc1	.	.	.	.	85	.
CCCCCCCCCCC[C@@H](C[C@H]1OC(=O)[C@H]1CCCCCC)OC(=O)[C@@H](CC(C)C)NC=O	.	/	/	/	/	/
CCOCCOC(=O)c1[nH]c2c(c1C)C(=O)CC(c1ccccc1)C2 (stereo not given)	.	.	.	.	/	/
Cc1cc(C(=O)COC(=O)c2ccccc2O)c(C)n1Cc1cccs1	.	.	91	.	80	71
COc1cc(OC)cc(-c2cc3nc(C)c(CCC(=O)O)c(C)n3n2)c1	.	.	.	.	.	.
OC(c1ccc(OCc2ccccc2)cc1)c1nnc(-c2ccccc2)o1 (stereo not given)	.	.	.	.	/	/
O=S(c1cc(Cl)cc(Cl)c1O)c1cc(Cl)cc(Cl)c1O	.	/	84	.	99	78
Cc1[nH]n2c(=O)cc(C(C)(C)C)nc2c1-c1ccccc1	.	.	.	.	100	96
COc1ccc(NC(=O)COc2ccc(Br)cc2)c(OC)c1	.	.	.	.	/	/
O=c1[nH]c(Nc2ccccc2Cl)cc2ccccc12	.	.	.	.	/	/
Cc1cc(C(=O)CSc2nc3ccc(Cl)cc3[nH]2)c(C)n1CC1CCCO1 (stereo not given)	.	.	.	.	80.2	.
Cn1nc(C(C)(C)C)cc1C(=O)NCc1ccc(N2CCCC2=O)cc1	.	.	92	.	96	87
COC(=O)[C@]1(CNS(=O)(=O)C2CC2)CC(=O)N(C)[C@@H]1c1ccccc1	.	/	/	/	/	/
COC(=O)[C@H]1C[C@@]2(C)c3ccccc3N(S(=O)(=O)c3ccccc3)[C@H]2N1	.	/	/	/	/	/
CCC1(OC(=O)CN(C)C)C(=O)OCc2c1cc1n(c2=O)Cc2cc3c(N)cccc3nc2-1 (stereo not given)	/	/	.	/	83.8	.
COc1cccc(CNC(=O)[C@H]2CCCN2C(=O)[C@H]2CCCN2C(=O)c2cccc3ccccc23)c1	.	/	/	.	/	/
COc1ccc(/C=C2/SC(=S)N(Cc3ccccc3)C2=O)cc1O	.	/	.	.	/	/
O=S(=O)(NCCN1CCOCC1)c1ccc(Oc2ccccc2Cl)cc1	.	.	.	.	.	.
O=C1N[C@H](Cc2ccccc2)COC(=O)[C@H](Cc2ccc(F)cc2)C/C=C\C[C@H]1CC(=O)N(CCO)Cc1ccccc1	.	/	.	.	.	.
Cn1nc(CC(=O)Nc2ccc(N3CCN(C(=O)OC(C)(C)C)CC3)cc2)c2ccccc2c1=O	.	.	75.7	.	90.1	79.1
Cc1ccc(C(=O)C2CCN(C(=O)c3ccc(C)cc3)CC2)cc1	.	.	.	.	.	.
CC(=O)c1cccc(NS(=O)(=O)c2ccc(NC(=O)N3CCCCC3)cc2)c1	.	.	.	.	.	.
SMILES	NR1D1 modulator	NR2E3 ag-1	NR2E3 ag-2	PG9 binder	NR2E3 ag conf	GAL4-VP16 luc
Cc1onc(-c2c(F)cccc2Cl)c1C(=O)Nc1nnc(C2CC2)s1	.	.	.	.	/	/
COc1ccc2oc(=O)c(C(=O)NCc3ccccc3)cc2c1	.	.	.	.	/	/
OC(c1cccc(OCc2ccccc2)c1)c1nnc(-c2ccccc2)o1 (stereo not given)	.	.	87	.	92	76
Cc1ccc(S(=O)(=O)NCc2ccncc2)cc1C	.	.	.	.	92	76
CC1(C)OC(=O)C2=C(CC(CCc3ccccc3)OC2CCc2ccccc2)O1 (stereo not given)	.	/	/	.	/	/
Cn1c2ccccc2c(=O)c2c(=O)n(CCCc3ccccc3)cnc21	.	/	/	/	/	/
Cc1ccccc1C(=O)N1CCN(c2ccc(NC(=O)CSc3ccc(Cl)cc3)cc2)CC1	.	.	.	.	.	.
CC(=O)c1c(C)oc2c1C(=O)c1ccccc1C2=O	.	.	.	.	/	/
CCOC(=O)c1c(C)[nH]c(C(=O)C(C)OC(=O)c2cccc(OCc3c(C)noc3C)c2)c1C (stereo not given)	.	.	76.4	.	83.1	.
COc1ccc(OC)c(C2C(C(=O)c3ccc(C)o3)=C(O)C(=O)N2c2cc(C)on2)c1 (stereo not given)	.	.	.	.	/	/
COC(=O)Nc1cc(C)nc2ccccc12	.	.	.	.	/	/
O=C(O)c1ccccc1C(=O)Nc1ccc(Oc2cccc3ccccc23)cc1	.	/	.	.	.	.
CCCNC(=O)Cn1cccc1C(=O)c1ccccc1	.	.	89.3	.	.	.
Cc1ccc(-c2c(NC(=O)c3ccc(F)cc3)nc3ncccn23)cc1	.	/	/	/	/	/
CC(C)(C)c1ccc(NC(=S)NCc2cccs2)cc1	.	.	.	.	.	.
Cc1cc(C)c(C#N)c(SCC(=O)Nc2cc(C)on2)n1	.	/	.	.	/	/
Cc1ccc(-n2c(SCC(=O)N/N=C/C=C\c3ccccc3[N+](=O)[O-])nnc2-c2ccccc2)cc1	.	/	/	/	/	/
Nc1cc2c(cc1Cl)-c1ccc([N+](=O)[O-])cc1C2=NO	.	/	.	.	.	.
CCOC(=O)C1=C(CC)Nc2ccccc2N/C1=N\S(=O)(=O)c1cc(Br)ccc1Br	.	/	.	.	88	.
O=C(Nc1cc(S(=O)(=O)N2CCCCC2)ccc1Cl)c1ccccc1NS(=O)(=O)c1ccc(F)cc1	.	.	95.9	.	99.1	85.3
Cn1cc(SCC(=O)Nc2nc3ccccc3s2)c2ccccc21	.	.	.	.	.	.
CCC[C@H]1[C@@H](OC(=O)N2CCN(c3ccccc3)CC2)CC[C@@]23CCCN2C(=O)CCC[C@@H]13	.	/	/	/	/	/
Cc1cccc(-c2nc(CSCC(=O)N3CCN(c4ccccn4)CC3)c(C)o2)c1	.	.	78	.	81	.
O=C(c1cc(COc2cccc3cnccc23)on1)N1CCCC(CCCO)C1 (stereo not given)	.	.	110	.	99	93
COC(=O)c1cc(C(c2ccccc2O)C2CCC(C)(C)O2)n2ccccc12 (stereo not given)	.	/	/	/	/	/
SMILES	NR1D1 modulator	NR2E3 ag-1	NR2E3 ag-2	PG9 binder	NR2E3 ag conf	GAL4-VP16 luc
CCCOc1ccc(F)cc1-c1cc(C(=O)NCc2ccc(C(F)(F)F)cc2)[nH]n1	/	/	.	/	.	.
Cn1nnnc1Sc1ncnc2scc(-c3cccc(F)c3)c12	.	.	.	.	.	.
Cc1ccn2c(NC3CCCC3)c(-c3ccccn3)nc2c1	.	.	.	.	.	.
CCc1nnc(NC(=O)c2nc(S(=O)(=O)Cc3ccc(C)cc3)ncc2Cl)s1	.	.	.	.	.	.
CC(=O)c1sc(C(C)(C)C)cc1NC(=O)/C=C/C(=O)O	.	.	.	.	/	/
CC(=O)c1c(C)oc2ccc(NS(=O)(=O)c3ccc(C)cc3)cc12	.	.	80.3	.	.	.
